In the library only some 1.8% were active in any assay of this set; here they are far more common.
CHRM4 agonist: CHRM4 agonism in calcium assay; 0.14% of 360,000 active; CHO-K1 hM4/Gqi5, Fluo-8 calcium fluorescence; vehicle 0%, full acetylcholine response 100%; P08173; AID 624127; activation, % at 3 µM;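 active = activation above the run mean over all test wells plus 3 SD, cut at about 32% in these data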;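 note: peak over basal fluorescence ratio per well then scaled between controls; 0% = DMSO wells and 100% = acetylcholine at EC100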
Target sequence (P08173 whole entry, looked up): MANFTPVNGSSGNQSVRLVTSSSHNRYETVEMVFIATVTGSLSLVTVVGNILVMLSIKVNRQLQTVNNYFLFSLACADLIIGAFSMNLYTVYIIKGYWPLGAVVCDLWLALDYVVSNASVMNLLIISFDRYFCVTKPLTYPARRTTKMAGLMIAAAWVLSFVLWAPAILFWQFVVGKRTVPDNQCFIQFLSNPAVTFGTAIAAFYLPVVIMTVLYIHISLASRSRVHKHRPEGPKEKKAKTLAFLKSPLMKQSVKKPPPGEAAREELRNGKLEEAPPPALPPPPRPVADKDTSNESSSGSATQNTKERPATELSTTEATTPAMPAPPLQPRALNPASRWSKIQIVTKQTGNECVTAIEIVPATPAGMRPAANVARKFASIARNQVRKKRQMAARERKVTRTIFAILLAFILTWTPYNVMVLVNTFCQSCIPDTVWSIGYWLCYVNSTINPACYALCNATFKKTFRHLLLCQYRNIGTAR
M4 antag: antagonists of human muscarinic M4 receptor (CHRM4); CHO-hM4 cells, ACh EC80, Fluo-8 calcium fluorescence; 0.73% of 360,000 active; inhibition, % at 3 µM; AID 624125; P08173;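 active = inhibition above its plate's cutoff, the mean inhibition of sample wells plus 3 SD, cut at about 27% in these data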;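 note: 0% = acetylcholine EC80 with DMSO and 100% = DMSO without agonist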
CHRM4 PAM: potentiates acetylcholine response at human M4 receptor; P08173; CHO-K1 hM4/Gqi5, Fluo-8 calcium fluorescence, ACh EC20; 0% = ACh EC20, 100% = maximal ACh; activation, % at 3 µM; 0.4% of 360,000 active; AID 624126;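 active = activation above its plate's cutoff, the mean activation of sample wells plus 3 SD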
CHRM5 PAM: CHRM5 positive allosteric modulation; P08912; CHO-K1 hM5, Fluo-8 calcium, ACh EC20 PAM; 0% = ACh EC20, 100% = ACh EC100; activation, % at 3 µM; 0.3% of 360,000 active;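 active = activation above the run cutoff, the mean activation of all test compounds plus 3 SD, cut at about 18% in these data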
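System – CHO-K1 hM5 cells · Compound – 3 µM, single dose · Incubation – compound preincubation 140 s before EC20 acetylcholine addition · Technique – Fluo-8 calcium fluorescence · Measure – Max/basal fluorescence ratio as % of EC20–EC100 ACh window · Benchmarks – low control EC20 acetylcholine (0%), high control EC100 acetylcholine (100%) · Replication – singlicate, one well per test compound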
M5 antag: antagonists of human muscarinic M5 receptor (CHRM5); AID 624040; CHO-hM5 cells, Fluo-8 calcium fluorescence, ACh EC80; P08912; 0.59% of 360,000 active; inhibition, % at 3 µM;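 active = inhibition above a per-plate cutoff, the mean of that plate's test compounds plus 3 SD, cut at about 27% in these data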;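 note: 0% = acetylcholine EC80 with DMSO and 100% = DMSO without agonist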
CHRM5 agonist: CHRM5 agonism in calcium assay | 0.19% of 360,000 active | activation, % at 3 µM | AID 624037 | CHO-K1 hM5 cells, Fluo-8 calcium fluorescence; 0% DMSO wells, 100% maximal acetylcholine response | P08912;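 active = activation above the run's mean over test compounds plus 3 SD, cut at about 23% in these data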;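 note: signal is peak over basal fluorescence ratio across the kinetic read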
The depositor's hits bear a star.

SMILES	CHRM4 agonist	M4 antag	CHRM4 PAM	CHRM5 PAM	M5 antag	CHRM5 agonist
CCCCNc1cc(C)nc(NCc2ccccc2)n1	23	33*	-6	-21	33*	7
COc1cccc2c1C(=O)c1c(O)c3c(c(O)c1C2=O)C[C@@](O)(C(=O)CO)C[C@@H]3OC1CC(N)C(O)C(C)O1 (some centres undefined)	17	4	-2	-29	26	75*
CCOC(=O)c1ccc(NC(=O)CN2C(=O)NC3(CCCCCCC3)C2=O)cc1	6	-13	11	-2	-1	3
CC(=O)OCC(=O)[C@H]1CC[C@H]2[C@@H]3CCC4=CC(=O)CC[C@]4(C)[C@H]3CC[C@]12C	2	57*	-17	-19	20	0
COc1cc2c(cc1OC)CN(C(=O)c1cccc(S(=O)(=O)N(C)C)c1)CC2	1	29*	17	14	-5	5
COc1ccc(C(=O)Nc2cc(C)nn2-c2ccc(C)cc2)cc1	2	1	0	9	-5	-3
O=C(NCc1ccccc1)C(c1ccco1)N(C(=O)c1ccccn1)c1ccccc1 (centres undefined)	5	-3	-1	-9	49*	-5
CCN1/C(=C/c2ccc3cc(C)ccc3[n+]2CC)Sc2ccccc21	14	33*	-9	-21	60*	24*
CC1=C(C(=O)N2CCOCC2)CC(CC(=O)NC2CCCC2)C(=O)N1Cc1ccccc1 (centres undefined)	1	-7	7	0	-1	2
N#C/C(=C\c1ccccc1)C(=O)NNS(=O)(=O)c1ccc(Br)cc1	1	-1	7	19*	4	2
COc1ccc(Nc2ncc(C(=O)N3CCC(C(N)=O)CC3)c3ccccc23)cc1	0	5	-6	5	10	-3
O=C(C1CCCCC1)N1CCN=C1SCc1cccc([N+](=O)[O-])c1	0	32*	-17	-2	0	-9
CCCCN(C(=O)C1CCCC1)c1c(N)n(CC(C)C)c(=O)[nH]c1=O	1	-20	27*	6	-10	4
Cc1ccc(N2C(=O)CSC2c2c(F)cccc2Cl)cc1 (centres undefined)	-4	86*	-30	-17	68*	-7
COC(=O)c1sc(-c2ccccc2)cc1NC(=O)c1ccc(OC)cc1	1	-15	24*	9	-1	-1
Cc1ccc(S(=O)(=O)N2CCN(C(=O)CSCc3ccc(C(C)C)cc3)CC2)cc1	8	1	5	-5	-4	2
COc1ccc([C@H]2C[C@H](n3cc(-c4ccc(F)cc4)nn3)[C@@H](O)CN2C(=O)C2CCCCC2)cc1	8	-20	-1	-5	8	0
Cn1c(=O)[nH]c(=O)c2c1nc([N+](=O)[O-])n2Cc1ccccc1	1	-24	41*	4	2	7
O=C(CC1CCC1)Nc1cccc2c([N+](=O)[O-])cccc12	0	8	-11	-11	28*	-7
CC(=O)Oc1ccc(C(=O)c2ccccc2)c(OC(C)=O)c1	0	7	-3	1	1	-3
Cc1ccc(N(CC(=O)NCc2ccc(F)cc2)C(=O)c2csnn2)c(C)c1	2	-2	-1	-1	4	-2
CCN(CC)S(=O)(=O)c1ccc(N2CCOCC2)c(NC(=O)c2ccc(F)cc2)c1	16	2	-4	-11	6	5
Cc1ccc(-c2cc(C(=O)Nc3cnn(C(C)C)c3)no2)cc1	7	5	-4	-14	-2	26*
CC(=O)Nc1cccc(OC(=O)N2CCOCC2)c1	1	-4	27*	6	1	-4
CCOC(=O)C(=O)Nc1ccc(OC)c(Cl)c1	2	-3	23*	0	5	-3
SMILES	CHRM4 agonist	M4 antag	CHRM4 PAM	CHRM5 PAM	M5 antag	CHRM5 agonist
Cc1ccc(OCCNC(=O)C(=O)NCc2ccco2)cc1	1	27*	-18	-7	-3	-2
CCOC(=O)c1cnc2ccc(Br)cc2c1NCCCN1CCOCC1	13	14	40*	3	9	-2
CN(C(=O)c1ccoc1)c1ccc2ccccc2c1	3	4	-1	-3	1	1
NC(c1csc(NC(=O)Nc2ccccc2)n1)C1CCCCC1 (centres undefined)	10	-1	2	-4	4	3
CCCC(=O)Nc1ccc(-c2csc(NNC(C)=O)n2)cc1	0	-9	15	21*	-12	5
COc1ccc(OC)c(CN2CCN(C(=O)CCC(=O)c3cccs3)CC2)c1	0	-1	-1	1	0	-3
CCCCN(C(=O)C1CCC1)c1c(N)n(CCC)c(=O)[nH]c1=O	0	4	1	4	4	0
CCc1ccc(NC2=NCC(=O)N2Cc2ccc3c(c2)OCO3)cc1	2	-6	21*	7	-4	-9
Cc1cccc(C(=O)Nc2ccccc2C(=O)OCC(=O)Nc2ccc(C#N)cc2)c1	10	14	-14	-16	28*	0
CCCCCCCNC(=O)CN1C(=O)CSc2ccc(S(=O)(=O)N3CCOCC3)cc21	2	4	-1	-7	30*	-6
CCN(CC)c1ncn(Cc2c(Cl)cccc2Cl)c2ncnc1-2	1	20	52*	-2	-17	-9
CC(C)c1ccc(OCC(=O)NC(=S)Nc2ccc3c4c(cccc24)CC3)cc1	2	30*	5	9	-3	2
Cc1ccc2c(c1)[C@H]1[C@H](CO2)[C@H](c2ccccc2)[C@]2(C)C(=O)Nc3ccc(Cl)cc3C(=O)N12	1	17	-8	-32	13	-3
CC1=C(C(=O)NCc2ccc3c(c2)OCO3)C2(CCC(C)CC2)OC1=O (centres undefined)	4	60*	-18	-21	8	-1
COc1ccccc1N1CCN(C(=O)[C@@H]2CCCN2C2=NS(=O)(=O)c3ccccc32)CC1	3	-19	0	-3	-11	-1
O=C(CN1CCN(C(=O)CNC(=O)c2ccc3c(c2)OCO3)CC1)Nc1cccc(F)c1	1	-17	8	19*	-8	1
O=S(=O)(c1cccc2nsnc12)N1CCCC1	2	-1	23	-6	-5	-1
Cc1ccc(C(=O)Nc2c(C)cc(C)c3cccnc23)cc1	2	-10	14*	2	9	-1

Source: PubChem BioAssay
